Experimental data published in ChEMBL document CHEMBL3784960, “New 4-Functionalized Glutamate Analogues Are Selective Agonists at Metabotropic Glutamate Receptor Subtype 2 or Selective Agonists at Metabotropic Glutamate Receptor Group III” (J Med Chem, 2016).
Active and inactive are the calls of the source. No cut-off for these calls is given here.

Assays:
[1] = target: T1, Metabotropic glutamate receptor 3 (Rattus norvegicus, UniProt P31422); assay: Agonist activity at rat mGlu3 receptor by FRET based mGlu sensor assay
T1 sequence (P31422 whole entry): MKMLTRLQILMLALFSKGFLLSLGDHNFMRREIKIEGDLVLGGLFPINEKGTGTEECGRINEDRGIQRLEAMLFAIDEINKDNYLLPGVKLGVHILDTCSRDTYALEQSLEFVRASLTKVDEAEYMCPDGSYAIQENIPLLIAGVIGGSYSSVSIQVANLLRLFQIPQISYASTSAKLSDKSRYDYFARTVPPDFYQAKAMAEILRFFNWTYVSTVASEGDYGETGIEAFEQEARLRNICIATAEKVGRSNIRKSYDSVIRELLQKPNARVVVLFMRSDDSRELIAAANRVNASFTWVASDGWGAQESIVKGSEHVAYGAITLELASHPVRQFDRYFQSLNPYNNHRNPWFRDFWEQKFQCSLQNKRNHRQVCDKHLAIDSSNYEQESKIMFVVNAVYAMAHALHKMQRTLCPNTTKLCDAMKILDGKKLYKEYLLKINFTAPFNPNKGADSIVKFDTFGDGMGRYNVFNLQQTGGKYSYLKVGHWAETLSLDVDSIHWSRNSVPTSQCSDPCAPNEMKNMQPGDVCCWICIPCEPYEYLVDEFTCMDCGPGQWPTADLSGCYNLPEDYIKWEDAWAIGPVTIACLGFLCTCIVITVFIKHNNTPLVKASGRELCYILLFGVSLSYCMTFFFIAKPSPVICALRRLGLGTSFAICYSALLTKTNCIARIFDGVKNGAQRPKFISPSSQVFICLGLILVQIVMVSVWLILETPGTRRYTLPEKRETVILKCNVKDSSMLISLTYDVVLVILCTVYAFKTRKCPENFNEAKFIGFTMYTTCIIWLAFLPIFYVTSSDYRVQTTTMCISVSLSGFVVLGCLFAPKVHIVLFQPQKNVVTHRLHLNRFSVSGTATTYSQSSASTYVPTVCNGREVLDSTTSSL
How it was run: (§1)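 Receptor carried an N-terminal SNAP-tag and was transfected into HEK293 cells. At 24 h, surface receptors were labelled for 1 h with 100 nM SNAP-Lumi4-Tb (donor) and 60 nM SNAP Green (acceptor), washed three times, then drug was added. Time-resolved FRET was recorded at 520 nm, at least in duplicate. EC50 ± SEM came from n = 4−6 experiments.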

[2] = target: T2, Metabotropic glutamate receptor 5 (Rattus norvegicus, UniProt P31424); assay: Agonist activity at rat mGlu5 receptor expressed in HEK293 cells assessed as IP1 accumulation by IP-One functional assay; type: cell-based
T2 sequence (P31424 whole entry): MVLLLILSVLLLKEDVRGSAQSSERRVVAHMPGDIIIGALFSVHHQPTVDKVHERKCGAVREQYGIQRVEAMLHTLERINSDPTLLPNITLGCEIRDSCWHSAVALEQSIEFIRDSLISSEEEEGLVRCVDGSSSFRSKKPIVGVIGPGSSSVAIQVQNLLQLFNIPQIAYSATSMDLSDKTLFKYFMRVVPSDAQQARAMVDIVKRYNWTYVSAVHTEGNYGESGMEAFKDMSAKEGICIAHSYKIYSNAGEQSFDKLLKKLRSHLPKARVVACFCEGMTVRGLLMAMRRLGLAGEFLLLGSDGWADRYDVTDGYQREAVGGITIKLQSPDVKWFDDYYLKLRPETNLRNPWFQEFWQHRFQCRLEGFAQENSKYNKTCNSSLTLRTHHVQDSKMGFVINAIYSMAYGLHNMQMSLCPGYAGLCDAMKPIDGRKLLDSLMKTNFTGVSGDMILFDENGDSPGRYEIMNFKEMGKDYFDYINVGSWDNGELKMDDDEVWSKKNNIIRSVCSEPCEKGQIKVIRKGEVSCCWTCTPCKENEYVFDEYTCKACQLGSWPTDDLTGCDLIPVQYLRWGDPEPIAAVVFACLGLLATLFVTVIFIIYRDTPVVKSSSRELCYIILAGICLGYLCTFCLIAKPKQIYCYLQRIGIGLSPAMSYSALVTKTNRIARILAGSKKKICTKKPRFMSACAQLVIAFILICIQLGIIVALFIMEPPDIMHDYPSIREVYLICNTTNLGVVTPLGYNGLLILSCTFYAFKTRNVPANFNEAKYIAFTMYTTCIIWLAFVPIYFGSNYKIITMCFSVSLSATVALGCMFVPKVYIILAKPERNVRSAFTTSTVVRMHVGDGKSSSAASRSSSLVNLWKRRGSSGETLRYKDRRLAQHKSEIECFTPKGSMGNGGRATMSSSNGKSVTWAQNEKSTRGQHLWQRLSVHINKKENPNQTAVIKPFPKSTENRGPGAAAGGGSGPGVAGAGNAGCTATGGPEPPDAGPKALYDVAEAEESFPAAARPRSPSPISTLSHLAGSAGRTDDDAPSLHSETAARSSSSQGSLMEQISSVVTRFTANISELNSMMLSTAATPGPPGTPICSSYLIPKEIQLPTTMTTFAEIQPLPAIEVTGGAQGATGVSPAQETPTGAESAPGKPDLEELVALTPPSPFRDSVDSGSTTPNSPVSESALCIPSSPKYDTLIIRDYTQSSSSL

[3] = Displacement of [3H]AMPA from rat synaptosome AMPA receptor after 30 mins by microplate scintillation counter analysis
[4] = target: T3, Excitatory amino acid transporter 1 (Homo sapiens, UniProt P43003); assay: Inhibition of human EAAT1 assessed as [3H]Asp uptake
T3 sequence (P43003 whole entry): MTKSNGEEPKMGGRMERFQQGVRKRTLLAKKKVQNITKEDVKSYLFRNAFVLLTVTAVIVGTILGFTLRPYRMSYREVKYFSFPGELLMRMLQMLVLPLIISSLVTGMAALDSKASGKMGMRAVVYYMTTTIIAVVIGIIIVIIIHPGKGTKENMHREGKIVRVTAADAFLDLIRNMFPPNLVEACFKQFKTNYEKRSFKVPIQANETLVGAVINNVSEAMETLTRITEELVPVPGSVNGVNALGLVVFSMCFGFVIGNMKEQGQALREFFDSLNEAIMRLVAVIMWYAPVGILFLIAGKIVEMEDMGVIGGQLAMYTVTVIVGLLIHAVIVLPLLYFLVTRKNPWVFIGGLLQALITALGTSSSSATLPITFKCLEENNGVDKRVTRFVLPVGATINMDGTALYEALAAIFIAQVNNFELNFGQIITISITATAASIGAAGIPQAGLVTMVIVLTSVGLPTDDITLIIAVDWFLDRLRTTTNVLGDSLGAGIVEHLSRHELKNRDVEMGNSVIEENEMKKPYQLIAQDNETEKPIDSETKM

[5] = target: T4, Metabotropic glutamate receptor 2 (Rattus norvegicus, UniProt P31421); assay: Agonist activity at rat mGlu2 receptor expressed in HEK293 cells assessed as IP1 accumulation by IP-One functional assay; type: cell-based
How it was run: (§2)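 HEK293 cells were transiently electroporated with the rat receptor plus a chimeric Gi/Gq protein for PLC coupling and EAAC1. Medium was replaced by Glutamax at least 2 h before agonist. IP1 accumulation was measured by HTRF 24 h post-transfection, at least in duplicate.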

[6] = target: T4, Metabotropic glutamate receptor 2; assay: Agonist activity at rat mGlu2 receptor by FRET based mGlu sensor assay
How it was run: as §1, with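 “duplicate.” for “duplicate. EC50 ± SEM came from n = 4−6 experiments.”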

[7] = target: T5, Metabotropic glutamate receptor 1 (Rattus norvegicus, UniProt P23385); assay: Agonist activity at rat mGlu1 receptor expressed in HEK293 cells assessed as IP1 accumulation by IP-One functional assay; type: cell-based
How it was run: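 Rat group I receptor transiently electroporated into HEK293 with the EAAC1 glutamate transporter; medium switched to Glutamax at least 2 h before stimulation. IP1 was read by HTRF (IP-One kit) 24 h after transfection. Runs were at least in duplicate, with EC50 ± SEM from n = 4−6 experiments.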

[8] = target: T3, Excitatory amino acid transporter 1; assay: Substrate activity at human EAAT1 assessed as [3H]Asp uptake measured up to 300 uM
[9] = target: Metabotropic glutamate receptor 8 (Rattus norvegicus, UniProt P70579); assay: Agonist activity at rat mGlu8 receptor expressed in HEK293 cells assessed as IP1 accumulation by IP-One functional assay; type: cell-based
How it was run: as §2, with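 “duplicate. EC50 ± SEM came from n = 4−6 experiments.” for “duplicate.”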

[10] = target: T6, Excitatory amino acid transporter 2 (Homo sapiens, UniProt P43004); assay: Inhibition of human EAAT2 assessed as [3H]Asp uptake
T6 sequence (P43004 whole entry): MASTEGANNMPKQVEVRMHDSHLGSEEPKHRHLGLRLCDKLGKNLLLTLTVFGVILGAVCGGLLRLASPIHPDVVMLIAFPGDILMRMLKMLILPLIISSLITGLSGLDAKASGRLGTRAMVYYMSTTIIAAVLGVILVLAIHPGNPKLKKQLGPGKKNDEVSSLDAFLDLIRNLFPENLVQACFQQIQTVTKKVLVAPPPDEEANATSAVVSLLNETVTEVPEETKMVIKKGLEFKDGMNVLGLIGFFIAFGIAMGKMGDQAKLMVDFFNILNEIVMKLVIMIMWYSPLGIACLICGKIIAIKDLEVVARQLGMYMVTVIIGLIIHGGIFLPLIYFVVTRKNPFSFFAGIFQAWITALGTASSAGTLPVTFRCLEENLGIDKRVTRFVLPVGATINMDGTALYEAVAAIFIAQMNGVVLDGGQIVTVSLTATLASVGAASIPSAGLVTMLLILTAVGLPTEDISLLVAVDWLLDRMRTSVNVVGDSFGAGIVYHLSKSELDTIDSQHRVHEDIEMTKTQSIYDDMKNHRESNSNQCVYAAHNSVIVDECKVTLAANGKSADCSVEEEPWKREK

[11] = target: Metabotropic glutamate receptor 6 (Rattus norvegicus, UniProt P35349); assay: Agonist activity at rat mGlu6 receptor expressed in HEK293 cells assessed as IP1 accumulation by IP-One functional assay; type: cell-based
How it was run: as §2, with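 “duplicate. EC50 ± SEM came from n = 4−6 experiments.” for “duplicate.”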

[12] = target: T6, Excitatory amino acid transporter 2; assay: Substrate activity at human EAAT2 assessed as [3H]Asp uptake measured up to 300 uM
[13] = Displacement of [3H]KA from rat synaptosome KA receptor after 60 mins by microplate scintillation counter analysis
Glutamate NMDA receptor = assay: Displacement of [3H]CGP from rat synaptosome NMDA receptor after 60 mins by microplate scintillation counter analysis; type: protein-complex assay
[14] = target: T7, Metabotropic glutamate receptor 4 (Rattus norvegicus, UniProt P31423); assay: Agonist activity at rat mGlu4 receptor expressed in HEK293 cells assessed as IP1 accumulation by IP-One functional assay; type: cell-based
T7 sequence (P31423 whole entry): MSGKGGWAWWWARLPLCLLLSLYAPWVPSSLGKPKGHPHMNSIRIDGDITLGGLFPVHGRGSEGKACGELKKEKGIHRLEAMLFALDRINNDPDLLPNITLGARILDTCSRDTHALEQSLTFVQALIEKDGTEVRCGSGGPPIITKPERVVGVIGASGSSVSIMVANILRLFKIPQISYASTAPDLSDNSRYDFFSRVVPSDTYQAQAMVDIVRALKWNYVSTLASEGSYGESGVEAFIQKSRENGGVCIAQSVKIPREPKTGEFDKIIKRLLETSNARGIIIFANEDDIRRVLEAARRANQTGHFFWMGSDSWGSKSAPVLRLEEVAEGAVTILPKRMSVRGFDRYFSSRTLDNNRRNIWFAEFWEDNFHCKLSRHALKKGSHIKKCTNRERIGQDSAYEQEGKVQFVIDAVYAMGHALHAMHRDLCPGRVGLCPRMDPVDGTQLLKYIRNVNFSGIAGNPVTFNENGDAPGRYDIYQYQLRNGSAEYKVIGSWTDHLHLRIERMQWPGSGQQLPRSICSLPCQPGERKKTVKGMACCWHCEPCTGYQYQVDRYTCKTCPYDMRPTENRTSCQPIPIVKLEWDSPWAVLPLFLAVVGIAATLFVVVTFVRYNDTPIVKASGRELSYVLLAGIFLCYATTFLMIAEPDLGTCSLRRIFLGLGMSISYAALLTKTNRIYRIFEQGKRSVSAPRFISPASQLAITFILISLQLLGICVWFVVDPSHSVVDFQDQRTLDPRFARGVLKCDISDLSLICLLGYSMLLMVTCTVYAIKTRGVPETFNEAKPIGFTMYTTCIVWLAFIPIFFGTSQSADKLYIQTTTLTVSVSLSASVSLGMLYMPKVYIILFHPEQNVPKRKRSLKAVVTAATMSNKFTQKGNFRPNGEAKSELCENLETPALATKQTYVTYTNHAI
How it was run: as §2, with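 “duplicate. EC50 ± SEM came from n = 4−6 experiments.” for “duplicate.”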

[15] = target: T8, Excitatory amino acid transporter 3 (Homo sapiens, UniProt P43005); assay: Inhibition of human EAAT3 assessed as [3H]Asp uptake
T8 sequence (P43005 whole entry): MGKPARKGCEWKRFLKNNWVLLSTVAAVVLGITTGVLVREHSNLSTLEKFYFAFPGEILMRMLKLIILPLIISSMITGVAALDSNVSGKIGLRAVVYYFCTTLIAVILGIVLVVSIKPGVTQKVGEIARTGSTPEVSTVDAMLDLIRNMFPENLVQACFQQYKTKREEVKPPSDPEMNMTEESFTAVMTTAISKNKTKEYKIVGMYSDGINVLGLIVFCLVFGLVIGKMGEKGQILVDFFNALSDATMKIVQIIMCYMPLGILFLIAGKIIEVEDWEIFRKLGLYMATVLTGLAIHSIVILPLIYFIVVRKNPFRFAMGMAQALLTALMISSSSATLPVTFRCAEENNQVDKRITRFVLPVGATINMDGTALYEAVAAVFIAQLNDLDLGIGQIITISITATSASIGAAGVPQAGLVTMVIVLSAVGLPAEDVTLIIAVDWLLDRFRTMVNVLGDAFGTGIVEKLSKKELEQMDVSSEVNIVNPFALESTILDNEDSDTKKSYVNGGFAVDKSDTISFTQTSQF

[16] = target: Metabotropic glutamate receptor 7 (Rattus norvegicus, UniProt P35400); assay: Agonist activity at rat mGlu7 receptor expressed in HEK293 cells assessed as IP1 accumulation by IP-One functional assay; type: cell-based
Chain of Metabotropic glutamate receptor 7 (Rattus norvegicus, UniProt P35400) (P35400 whole entry): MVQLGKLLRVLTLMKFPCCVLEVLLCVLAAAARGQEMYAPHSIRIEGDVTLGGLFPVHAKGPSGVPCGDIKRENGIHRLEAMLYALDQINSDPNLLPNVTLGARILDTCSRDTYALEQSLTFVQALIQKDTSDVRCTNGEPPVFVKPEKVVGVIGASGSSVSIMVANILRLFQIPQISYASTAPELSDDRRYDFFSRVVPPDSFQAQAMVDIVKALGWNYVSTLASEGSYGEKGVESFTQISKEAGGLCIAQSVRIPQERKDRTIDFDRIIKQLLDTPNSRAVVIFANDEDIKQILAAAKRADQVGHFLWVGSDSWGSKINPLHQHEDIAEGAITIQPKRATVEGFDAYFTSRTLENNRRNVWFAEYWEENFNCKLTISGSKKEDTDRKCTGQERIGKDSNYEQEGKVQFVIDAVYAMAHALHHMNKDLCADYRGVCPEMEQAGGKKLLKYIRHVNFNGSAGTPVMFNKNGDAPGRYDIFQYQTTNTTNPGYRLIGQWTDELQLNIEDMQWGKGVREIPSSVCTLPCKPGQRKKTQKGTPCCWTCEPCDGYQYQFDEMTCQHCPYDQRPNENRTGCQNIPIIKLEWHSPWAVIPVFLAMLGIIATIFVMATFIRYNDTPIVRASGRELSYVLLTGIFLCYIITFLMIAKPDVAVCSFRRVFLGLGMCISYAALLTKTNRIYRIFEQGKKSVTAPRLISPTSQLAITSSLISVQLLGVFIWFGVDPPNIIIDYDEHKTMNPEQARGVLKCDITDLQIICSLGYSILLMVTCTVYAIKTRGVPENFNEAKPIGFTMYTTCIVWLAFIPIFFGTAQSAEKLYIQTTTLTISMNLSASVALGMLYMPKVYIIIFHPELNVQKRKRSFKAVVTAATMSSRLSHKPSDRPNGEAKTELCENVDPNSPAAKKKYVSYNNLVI
How it was run: as §2, with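 “duplicate. EC50 ± SEM came from n = 4−6 experiments.” for “duplicate.”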

[17] = target: T4, Metabotropic glutamate receptor 2; assay: Agonist activity at rat mGlu2 receptor expressed in HEK293 cells by [35S]GTP-gamma binding assay; type: cell-based
[18] = target: T7, Metabotropic glutamate receptor 4; assay: Agonist activity at rat mGlu4 receptor expressed in HEK293 cells assessed as inhibition of forskolin stimulated cAMP production; type: functional, cell-based
[19] = target: T5, Metabotropic glutamate receptor 1; assay: Agonist activity at rat mGlu1 receptor expressed in HEK293 cells by intracellular Ca2+ mobilization assay; type: functional, cell-based
[20] = target: T1, Metabotropic glutamate receptor 3; assay: Agonist activity at rat mGlu3 receptor expressed in HEK293 cells by [35S]GTP-gamma binding assay; type: cell-based
[21] = target: Metabotropic glutamate receptor 7 (Homo sapiens, UniProt Q14831); assay: Agonist activity at human mGlu7 receptor expressed in HEK293 assessed as inhibition of forskolin stimulated cAMP production; type: functional, cell-based
Chain of Metabotropic glutamate receptor 7 (Homo sapiens, UniProt Q14831) (Q14831 whole entry): as the sequence (P35400 whole entry) above, with G5R, V27A, H454N, T488S, S520A, N578D counted along it

[22] = target: T2, Metabotropic glutamate receptor 5; assay: Agonist activity at rat mGlu5 receptor expressed in HEK293 cells by intracellular Ca2+ mobilization assay; type: functional, cell-based
[23] = target: Metabotropic glutamate receptor 2 (Homo sapiens) (UniProt Q14416); assay: Agonist activity at mGlu2 receptor (unknown origin) assessed as IP1 accumulation preincubated with 3 uM LY341495 for 20 mins followed by addition of 1 mM of compound by IP-One functional assay
How it was run: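 Single-dose test in HEK293 cells cotransfected with rat receptor, chimeric Gi/Gq and EAAC1. Cells were pretreated with 3 μM LY341495 for 20 min at 37 °C, washed twice, then stimulated with 1 mM compound. IP1 was read by HTRF 24 h post-transfection. Comparison was against vehicle by one-way ANOVA with Dunnett's test.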

[24] = target: Metabotropic glutamate receptor 3 (Rattus norvegicus) (UniProt P31422); assay: Agonist activity at mGlu3 receptor (rat) assessed as IP1 accumulation preincubated with 3 uM LY341495 for 20 mins followed by addition of 1 mM of compound by IP-One functional assay

EC50 [1] [µM]	EC50 [6] [µM]	EC50 [11] [µM]	EC50 [16] [µM]	EC50 ([17]; read-out: EC50) [µM]	EC50 [18] [µM]	EC50 [19] [µM]	EC50 [20] [µM]	EC50 [21] [µM]	EC50 [22] [µM]	SMILES	also measured
				> 1000	> 1000	> 1000	> 1000	> 1000	> 1000	N#CCC[C@H](C[C@H](N)C(=O)O)C(=O)O	
				> 1000	> 1000	> 1000				CC[C@H](C[C@H](N)C(=O)O)C(=O)O	
> 1000	120	> 1000	> 1000	1.63	> 1000	> 1000	348	> 1000	> 1000	N[C@@H](C[C@@H](CCC(=O)O)C(=O)O)C(=O)O	EC50 ([17]; read-out: pEC50 (converted)): 1.66 µM; EC50 [2]: > 1000 µM; IC50 [3]: > 100 µM; IC50 [4]: > 300 µM; EC50 [5]: 34.2 µM; EC50 [7]: > 1000 µM; Activity [23]: Active; Activity [8]: inactive; EC50 [9]: > 1000 µM; Activity [24]: inactive; IC50 [10]: > 300 µM; Activity [12]: inactive; IC50 [13]: > 100 µM; EC50 [14]: ≥ 100 µM; IC50 [15]: > 300 µM
				> 1000	> 1000	> 1000				CCC[C@H](C[C@H](N)C(=O)O)C(=O)O	

Continued, molecule first:

SMILES	EC50 [1] [µM]	EC50 [6] [µM]	EC50 [11] [µM]	EC50 [16] [µM]	EC50 ([17]; read-out: EC50) [µM]	EC50 [18] [µM]	EC50 [19] [µM]	EC50 [20] [µM]	EC50 [21] [µM]	EC50 [22] [µM]	also measured
N[C@@H](C[C@@]1(C(=O)O)C[C@H]1C(=O)O)C(=O)O	> 1000	> 1000	> 1000	> 1000							EC50 [2]: > 1000 µM; IC50 [3]: > 100 µM; IC50 [4]: > 300 µM; EC50 [5]: > 1000 µM; EC50 [7]: > 1000 µM; Activity [8]: inactive; EC50 [9]: > 1000 µM; IC50 [10]: > 300 µM; Activity [12]: inactive; IC50 [13]: > 100 µM; Ki (Glutamate NMDA receptor): > 100 µM; EC50 [14]: > 1000 µM; IC50 [15]: > 300 µM
NC(=O)CC[C@H](C[C@H](N)C(=O)O)C(=O)O					> 1000	> 1000	> 1000			> 1000	
N[C@@H](C[C@@H](CC(=O)O)C(=O)O)C(=O)O					> 1000	> 1000	> 1000	> 1000	> 1000	> 1000	
N[C@@H](CCP(=O)(O)O)C(=O)O			1.91	340							EC50 ([9]; hek293): 0.07 µM
CN(O)C(=O)CC[C@H](C[C@H](N)C(=O)O)C(=O)O					> 1000	> 1000	> 1000	> 1000	> 1000	> 1000	
N[C@H](C(=O)O)C1[C@@H](C(=O)O)[C@@H]1C(=O)O (stereo not given in full)	0.08	0.35									
